Reference: ChEMBL document CHEMBL1629563, “Pharmacokinetic and safety evaluation of BILR 355, a second-generation nonnucleoside reverse transcriptase inhibitor, in healthy volunteers” (Antimicrob Agents Chemother, 2008)

Tests used:
[1] = Tmax in healthy human at 25 mg, po administered as single dose; type: ADME, organism-based; details: in vivo
Homo sapiens [2] = assay: Toxicity in healthy human assessed as occurrence of abdominal pain at 75 mg, po administered as single dose relative to control; type: organism-based, Abdomen; details: in vivo
Homo sapiens [3] = assay: Toxicity in healthy human assessed as occurrence of diarrhea at 5 mg, po administered as single dose coadministered with 100 mg of ritonavir; type: organism-based; details: in vivo
Homo sapiens [4] = assay: Toxicity in healthy human assessed as occurrence of diarrhea at 62.5 mg, po administered as single dose coadministered with 100 mg of ritonavir; type: organism-based; details: in vivo
Homo sapiens [5] = assay: Toxicity in healthy human assessed as occurrence of maculopapular rash at 62.5 mg, po administered as single dose coadministered with 100 mg of ritonavir; type: organism-based; details: in vivo
[6] = AUC (0 to infinity) in healthy human at 25 mg, po administered as single dose coadministered with 100 mg of ritonavir; type: ADME, organism-based; parameters: dose 25 mg, route oral, time infinity; details: plasma
How it was run: (§1)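 Healthy male volunteers, fasted. Ritonavir 100 mg given 10 h before and again together with single oral BILR 355 in PEG solution. EDTA plasma sampled predose to 144 h. LC-MS/MS assay after protein precipitation. Noncompartmental analysis, AUC by linear up/log down trapezoidal rule; Vss = CL/F·(MRTp.o. − 1/Ka).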

[7] = Half life in healthy human at 12.5 mg, po administered as single dose coadministered with 100 mg of ritonavir; type: ADME, organism-based; details: in vivo
[8] = Apparent oral clearance in healthy human at 100 mg, po administered as single dose; type: ADME, organism-based; details: in vivo
How it was run: (§2)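 Healthy male volunteers, six active plus two placebo per dose group, single oral dose in PEG solution with 200 ml water after overnight fast; breakfast 60 to 90 min post-dose. EDTA plasma sampled predose to 144 h. Assayed by validated LC-MS/MS after protein precipitation. Noncompartmental analysis, AUC by linear up/log down trapezoidal rule; Vss = CL/F·(MRTp.o. − 1/Ka).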

[9] = AUC (0 to last) in healthy human at 62.5 mg, po administered as single dose coadministered with 100 mg of ritonavir; type: ADME, organism-based; parameters: dose 62.5 mg, time 0 - last, route oral; details: plasma; how it was run: as §1
[10] = Apparent volume of distribution in terminal phase in healthy human at 62.5 mg, po administered as single dose coadministered with 100 mg of ritonavir; type: ADME, organism-based; details: in vivo, read-out: Vz/F
How it was run: (§3)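 Healthy male volunteers, fasted overnight, got one oral dose of BILR 355 in PEG solution with 200 ml water. Ritonavir 100 mg was given 10 h before and again with the dose. Plasma was sampled (EDTA) from predose to 144 h and assayed by validated LC-MS/MS. Cmax and Vz/F came from noncompartmental analysis. Vss/F = CL/F·(MRTp.o. − 1/Ka), with Ka from compartmental modelling.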

[11] = AUC (0 to last) in healthy human at 12.5 mg, po administered as single dose coadministered with 100 mg of ritonavir; type: ADME, organism-based; parameters: dose 12.5 mg, time 0 - last, route oral; details: plasma; how it was run: as §1
[12] = Mean residence time in healthy human at 62.5 mg, po administered as single dose coadministered with 100 mg of ritonavir; type: ADME, organism-based; details: in vivo
Homo sapiens [13] = assay: Toxicity in healthy human assessed as occurrence of increase in alanine aminotransferase level at 75 mg, po administered as single dose relative to control; type: organism-based; details: in vivo
[14] = Renal clearance in healthy human at 75 mg, po administered as single dose coadministered with 100 mg of ritonavir by high-pressure liquid chromatography-tandem mass spectrometry/mass spectrometry method; type: ADME, organism-based, Kidney; details: in vivo, read-out: CL_renal (converted)
Homo sapiens [15] = assay: Toxicity in healthy human assessed as occurrence of headache at 12.5 mg, po administered as single dose relative to control; type: organism-based; details: in vivo
[16] = Apparent volume of distribution in terminal phase in healthy human at 37.5 mg, po administered as single dose coadministered with 100 mg of ritonavir; type: ADME, organism-based; details: in vivo, read-out: Vz/F; how it was run: as §3
[17] = AUC (0 to infinity) in healthy human at 12.5 mg, po administered as single dose coadministered with 100 mg of ritonavir; type: ADME, organism-based; parameters: dose 12.5 mg, route oral, time infinity; details: plasma; how it was run: as §1
Homo sapiens [18] = assay: Toxicity in healthy human assessed as occurrence of frequent bowel movements at 12.5 mg, po administered as single dose relative to control; type: organism-based; details: in vivo
[19] = Cmax in healthy human at 25 mg, po administered as single dose coadministered with 100 mg of ritonavir by high-pressure liquid chromatography-tandem mass spectrometry/mass spectrometry method; type: ADME, organism-based; parameters: dose 25 mg, route oral; details: in vivo; how it was run: as §3
Homo sapiens [20] = assay: Ratio of AUC (0 to infinity) in human at 75 mg, po in presence of 100 mg of ritonavir to AUC (0 to infinity) in human at 75 mg, po; type: ADME, organism-based; details: in vivo
Homo sapiens [21] = assay: Toxicity in healthy human assessed as occurrence of aphthous stomatitis at 75 mg, po administered as single dose coadministered with 100 mg of ritonavir; type: organism-based; details: in vivo
[22] = Renal clearance in healthy human at 62.5 mg, po administered as single dose coadministered with 100 mg of ritonavir by high-pressure liquid chromatography-tandem mass spectrometry/mass spectrometry method; type: ADME, organism-based, Kidney; details: in vivo, read-out: CL_renal (converted)
Homo sapiens [23] = assay: Toxicity in healthy human assessed as occurrence of herpes simplex at 5 mg, po administered as single dose relative to control; type: organism-based; details: in vivo
Homo sapiens [24] = assay: Toxicity in healthy human assessed as occurrence of maculopapular rash at 5 mg, po administered as single dose coadministered with 100 mg of ritonavir; type: organism-based; details: in vivo
[25] = Half life in healthy human at 25 mg, po administered as single dose coadministered with 100 mg of ritonavir; type: ADME, organism-based; details: in vivo
Homo sapiens [26] = assay: Toxicity in healthy human assessed as occurrence of increase in alanine aminotransferase level at 25 mg, po administered as single dose relative to control; type: organism-based; details: in vivo
[27] = Apparent oral clearance in healthy human at 50 mg, po administered as single dose; type: ADME, organism-based; details: in vivo; how it was run: as §2
Homo sapiens [28] = assay: Toxicity in healthy human assessed as occurrence of abdominal pain at 25 mg, po administered as single dose relative to control; type: organism-based, Abdomen; details: in vivo
Homo sapiens [29] = assay: Toxicity in high fat fed healthy human assessed as occurrence of aphthous stomatitis at 50 mg, po administered as single dose coadministered with 100 mg of ritonavir; type: organism-based; details: in vivo
[30] = Apparent oral clearance in healthy human at 87.5 mg, po administered as single dose coadministered with 100 mg of ritonavir; type: ADME, organism-based; details: in vivo; how it was run: as §1
[31] = AUC (0 to last) in healthy human at 50 mg, po administered as single dose; type: ADME, organism-based; parameters: dose 50 mg, route oral, time 0 - last; details: plasma; how it was run: as §2
[32] = Apparent volume of distribution at steady state in healthy human at 100 mg, po administered as single dose; type: ADME, organism-based; details: in vivo, read-out: Vss/F; how it was run: as §2
Homo sapiens [33] = assay: Toxicity in healthy human assessed as occurrence of nausea at 12.5 mg, po administered as single dose relative to control; type: organism-based; details: in vivo
[34] = Drug excretion in healthy human urine assessed as unchanged drug at 12.5 mg, po administered as single dose coadministered with 100 mg of ritonavir by high-pressure liquid chromatography-tandem mass spectrometry/mass spectrometry method; type: ADME, organism-based; details: read-out: Drug uptake
How it was run: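 Ritonavir 100 mg was given 10 h before and with one oral dose of BILR 355 in PEG solution. Urine was collected by weight as predose blank, then 0-6, 6-24 and 24-72 h, stored at −20°C and assayed by LC-MS/MS. fe = unchanged drug excreted (Ae) as a percentage of dose. Line 50: high-fat breakfast 30 min before dosing.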

[35] = AUC (0 to infinity) in healthy human at 25 mg, po administered as single dose; type: ADME, organism-based; parameters: dose 25 mg, route oral, time infinity; details: plasma; how it was run: as §2

SMILES: CCN1c2ncc(CCOc3cc[n+]([O-])c4ccccc34)cc2C(=O)N(C)c2cccnc21 [BILR 355]
- Tmax [1]: 0.833 h
- Activity (Homo sapiens [2]): 16.7%
- Activity (Homo sapiens [3]): 0%
- Activity (Homo sapiens [4]): 0%
- Activity (Homo sapiens [5]): 0%
- AUC(0-inf) [6]: 4340 ng·h/mL
- half-life [7]: 15.9 h
- CL/F [8]: 1320 mL/min
- AUC(0-t) [9]: 7480 ng·h/mL
- Vd/F [10]: 118 L
- AUC(0-t) [11]: 1680 ng·h/mL
- MRT [12]: 14 h
- Activity (Homo sapiens [13]): 0%
- CL renal [14]: 5.85 mL/min
- Activity (Homo sapiens [15]): 0%
- Vd/F [16]: 104 L
- AUC(0-inf) [17]: 1960 ng·h/mL
- Activity (Homo sapiens [18]): 0%
- Cmax [19]: 226 ng/mL
- Ratio (Homo sapiens [20]): 15
- Activity (Homo sapiens [21]): 0%
- CL renal [22]: 7.17 mL/min
- Activity (Homo sapiens [23]): 16.7%
- Activity (Homo sapiens [24]): 0%
- half-life [25]: 11.5 h
- Activity (Homo sapiens [26]): 0%
- CL/F [27]: 2150 mL/min
- Activity (Homo sapiens [28]): 16.7%
- Activity (Homo sapiens [29]): 0%
- CL/F [30]: 138 mL/min
- AUC(0-t) [31]: 406 ng·h/mL
- Vd/F [32]: 163 L
- Activity (Homo sapiens [33]): 0%
- dose excreted [34]: 6.37%
- AUC(0-inf) [35]: 142 ng·h/mL
